The source made the active and inactive calls. No cut-off for these calls is given here.
Key:
[1] = target: T1, cAMP-dependent protein kinase (PKA) (Homo sapiens, UniProt P22694+P17612+P22612); experiment: Inhibition of PKA-mediated phosphorylation of kemptide at 100 uM; assay type: protein assay
Outline: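 PKA (41 µg/ml) with kemptide (10 µM) and compound at 100 µM in 40 mM Tris pH 7.5, 20 mM MgCl2, 0.1 mg/ml BSA; equilibrated 1 h. ATP added (1 µM); after 10 min, remaining ATP read by Kinase-Glo Plus luminescence. DMSO and no-kinase controls; means of two replicates.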

[2] = target: Protein kinase C (PKC) (Homo sapiens) (UniProt O94806+P41743+P17252+P05129+Q05655+P05771+Q05513+Q02156+P24723+Q15139+Q04759); experiment: Inhibition of PKC-mediated phosphorylation of neurogranin at 100 uM; assay type: protein assay
Outline: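 PKC (0.33 µg/ml), neurogranin (20 µM), compound 100 µM in 20 mM Tris pH 7.5, 10 mM MgCl2, 0.1 mg/ml BSA, 250 µM EGTA, 400 µM CaCl2 plus lipid activator (phosphatidylserine, […], CaCl2); 1 h equilibration. DMSO and no-kinase controls; duplicate means.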

[3] = target: T1, cAMP-dependent protein kinase (PKA); experiment: Inhibition of PKA-mediated phosphorylation of kemptide

For `CCc1cccc2c1CNc1c(cccc1CCc1ccccc1)/C=C\2COc1cccc(F)c1`, the Activity [1] was “inactive” and the Activity [2] was “inactive”.
With `CCc1cccc2c1CNc1c(cccc1CCc1ccccc1)/C=C\2COc1ccccc1NC(C)=O` the IC50 [3] was 122 µM and the Activity [2] was “inactive”.
For `CCc1cccc2c1CNc1c(cccc1CCc1ccccc1)/C=C\2COc1ccccc1[N+](=O)[O-]`, the Activity [1] was “inactive” and the Activity [2] was “inactive”.
With `CCc1cccc2c1CNc1c(cccc1CCc1ccccc1)/C=C\2COc1ccccc1C(F)(F)F` the Activity [1] was “inactive” and the Activity [2] was “inactive”.
For `CCc1cccc2c1CNc1c(cccc1CCc1ccccc1)/C=C\2COc1ccc(F)cc1`, the Activity [1] was “inactive” and the Activity [2] was “inactive”.
In the case of `CCc1cccc2c1CNc1c(cccc1CCc1ccccc1)/C=C\2COc1ccccc1F`, the Activity [1] is reported as “inactive” and the Activity [2] is reported as “inactive”.
For `CCc1cccc2c1CNc1c(cccc1CCc1ccccc1)/C=C\2COc1ccccc1`, the Activity [1] was “inactive” and the Activity [2] was “inactive”.
With `CCc1cccc2c1CNc1c(cccc1CCc1ccccc1)/C=C\2COc1ccc(C(=O)OC)cc1` the Activity [1] was “inactive” and the Activity [2] was “inactive”.
For `CCc1cccc2c1CNc1c(cccc1CCc1ccccc1)/C=C\2COc1cccc(OC)c1`, the Activity [1] was “inactive” and the Activity [2] was “inactive”.
`CCc1cccc2c1CNc1c(cccc1CCc1ccccc1)/C=C\2COc1ccccc1C(=O)OC` was tested, and the Activity [1] was “inactive” and the Activity [2] was “inactive”.
With `CCc1cccc2c1CNc1c(cccc1CCc1ccccc1)/C=C\2COc1ccc(OC)cc1` the Activity [1] was “inactive” and the Activity [2] was “inactive”.
For `CCc1cccc2c1CNc1c(cccc1CCc1ccccc1)/C=C\2COc1cccc(Cl)c1`, the Activity [1] was “inactive” and the Activity [2] was “inactive”.
For `CCc1cccc2c1CNc1c(cccc1CCc1ccccc1)/C=C\2COc1cccc([N+](=O)[O-])c1`, the Activity [1] was “inactive” and the Activity [2] was “inactive”.
With `CCc1cccc2c1CNc1c(cccc1CCc1ccccc1)/C=C\2COc1ccc(Cl)cc1` the Activity [1] was “inactive” and the Activity [2] was “inactive”.
In the case of `CCc1cccc2c1CNc1c(cccc1CCc1ccccc1)/C=C\2COc1ccc([N+](=O)[O-])cc1`, the Activity [1] is reported as “inactive” and the Activity [2] is reported as “inactive”.
For `CCc1cccc2c1CNc1c(cccc1CCc1ccccc1)/C=C\2COc1cccc(C(F)(F)F)c1`, the Activity [1] was “inactive” and the Activity [2] was “inactive”.
For `CCc1cccc2c1CNc1c(cccc1CCc1ccccc1)/C=C\2COc1ccccc1Cl`, the Activity [1] was “inactive” and the Activity [2] was “inactive”.
With `CCc1cccc2c1CNc1c(cccc1CCc1ccccc1)/C=C\2COc1cccc(C(=O)OC)c1` the Activity [1] was “inactive” and the Activity [2] was “inactive”.
In the case of `CCc1cccc2c1CNc1c(cccc1CCc1ccccc1)/C=C\2COc1ccccc1OC`, the Activity [1] is reported as “inactive” and the Activity [2] is reported as “inactive”.

— ChEMBL document CHEMBL1137277, “Synthesis of highly substituted dibenzo[b,f]azocines and their evaluation as protein kinase inhibitors” (Bioorg Med Chem Lett, 2006)
